Data taken from the RNAGym collection of RNA variant scans (doi:10.1038/s41586-018-0170-7).

B1: tRNA (parent)
chain: GUUCCGUUGGCGUAAUGGUAACGCGUCUCCCUCCUAAGGAGAAGACUGCGGGUUCGAGUCCCGUACGGAACG

Variants of: B1
Experiment: yeast fitness, log relative to wild type (ln ratio); higher = fitter; tRNA-Arg(CCU), competitive growth, 37 C, 1 M NaCl
Outline: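 Fitness is the natural log of a genotype's generation count divided by that of the wild type. A combinatorial library of tRNA-Arg(CCU) variants sat on a HIS3 centromeric plasmid in BY4742 lacking the chromosomal gene, from two independent transformations. Pools grew 4 generations in SC-HIS at 30 °C, then ~6.5 generations (~26.5 h) in SC-HIS 1M NaCl at 37 °C, with three outputs per input. Generations came from OD-scaled log2 output/input frequency, inverse-variance weighted across replicates, with variants counted by 125 bp paired-end Illumina sequencing.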

| Variant | yeast fitness (ln) |
| --- | --- |
| C66U A69G A70U C71U | -0.339 |
| G1A G6A | -0.0503 |
| G6U A43C C66U A69G A70G C71U | -0.442 |
| U2C G6A C27U A43C C66A C71U | -0.333 |
| U2C G6A C46U C66U A70G | -0.00418 |
| U2C A43C C46U C66U C71U | -0.19 |
| G1A C27U C46U C66A A69G A70U C71U | -0.411 |
| G1A G6U C27U C46U C66A | -0.32 |
| G1A A43C C46U C66A A69G A70G C71U | -0.191 |
| G1A G6A C27U C46U A70U C71U | -0.258 |
| G1A U2G G6A C27U A43C C66U A69G A70G C71U | -0.563 |
| U2C G6A C27U A43C C46U C66U A70G | -0.0221 |
| G1A G6U C27U C66A A70U C71U | -0.369 |
| U2G C27U A43C C66U A69G A70G C71U | -0.402 |
| G1A U2G A69G A70G C71U | -0.438 |
| G1A G6A C27U C46U A69G C71U | -0.238 |
| G1A U2C G6U C66A A70G C71U | -0.0113 |
| U2C A43C C46U C66A A69G A70G | -0.15 |
| U2C G6A A69G C71U | -0.176 |
| G6U A43C C46U C66A | -0.00135 |
| G1A G6U A43C C46U C66U | -0.286 |
| U2G A43C C46U A69G | -0.0675 |
| C66A A69G A70U C71U | -0.32 |
| U2C G6A C27U A43C A69G A70G | -0.211 |

| Variant | yeast fitness (ln) |
| --- | --- |
| G6U C27U A43C C46U C66U A69G C71U | -0.432 |
| U2G G6U A43C C66U A69G C71U | -0.408 |
| U2G A43C C46U C66A A70G | -0.119 |
| G6U A43C C46U A69G A70G | -0.232 |
| A69G | -0.00462 |
| G1A U2C G6A C27U C46U A69G A70U | -0.07 |
| U2C G6U C46U C66A A70G C71U | -0.0101 |
| G1A G6U C27U C66U A69G C71U | -0.295 |
| G1A U2G G6U C27U A43C A70U C71U | -0.415 |
| U2G G6U C66A A69G A70U C71U | -0.726 |
| G1A U2G G6A C27U C66U | -0.221 |
| G6U C27U A43C C46U A70G C71U | -0.337 |
| G1A U2C G6U A70G C71U | -0.0526 |
| C27U A70U | -0.042 |
| G1A U2G G6U C46U C71U | -0.251 |
| G6A C27U A43C C46U C66U A70U | -0.183 |
| G1A U2C G6U C27U | -0.0816 |
| G1A U2G C27U A43C C46U C66U A70U | -0.214 |
| G1A A43C A69G A70U C71U | -0.366 |
| G6A C27U C46U C66U A69G A70U C71U | -0.302 |
| U2G G6A A43C A70G C71U | -0.18 |
| G1A U2G A43C C66A A70U | -0.12 |
| U2G G6A C27U C46U A69G A70G C71U | -0.194 |
| G1A U2G G6U C27U C66A A70G C71U | -0.287 |

| Variant | yeast fitness (ln) |
| --- | --- |
| G1A U2C G6U C66A A70U C71U | -0.16 |
| U2C G6A C66U A70G | -0.00663 |
| U2G A43C C46U C66U A69G A70G C71U | -0.244 |
| U2C C46U C66A A69G A70G | -0.0391 |
| G1A U2C G6U C66U A69G A70G | -0.362 |
| U2C C27U A69G A70U | -0.175 |
| U2C G6A C27U A43C A69G C71U | -0.29 |
| U2G G6A C46U C66U A70G | -0.0322 |
| U2G C27U A43C C66A A70U C71U | -0.319 |
| G1A G6A C46U A69G A70G C71U | -0.129 |
| C27U A43C C46U C66A A69G C71U | -0.317 |
| G1A G6A C27U C46U A69G A70G C71U | -0.316 |
| G1A U2C G6A A43C C46U A70G C71U | -0.354 |
| G1A A43C C46U C66U A69G A70U C71U | -0.469 |
| G1A U2G A43C C46U A70G C71U | -0.342 |
| U2C C66A A70U | -0.0514 |
| G1A U2G G6A A43C C46U C66A A70U C71U | -0.282 |
| G1A G6U C46U C71U | -0.183 |
| U2G C27U A43C C66A A69G A70G C71U | -0.305 |
| G1A U2G C46U C66U A70U | -0.0831 |
| G6U C27U A43C A70G | -0.282 |
| U2C G6U C27U C46U C66A A70G C71U | -0.0247 |
| G1A U2G G6U A43C C66A A70G C71U | -0.301 |
| C27U C46U C66A A69G A70G C71U | -0.156 |

| Variant | yeast fitness (ln) |
| --- | --- |
| G1A U2G G6U C27U C46U C66U A70U C71U | -0.334 |
| G1A U2C G6A C46U | 0.00156 |
| U2C A43C A69G | -0.0815 |
| G6A C27U C66A A70U | -0.107 |
| U2C G6U C27U A43C C46U A69G A70G C71U | -0.188 |
| U2G G6U C27U C66A A69G A70U C71U | -0.369 |
| G6U A43C C46U C66A A70U | -0.113 |
| G6U A43C C46U C66U A69G A70G | -0.313 |
| G1A U2C G6U C46U | 0.0116 |
| G6U C27U C46U C71U | -0.205 |
| U2C C46U A70U C71U | -0.0871 |
| U2C C27U A43C C66A | -0.155 |
| G1A U2C G6U A43C C66U A70G C71U | -0.335 |
| G1A G6A C27U A43C C46U A70U C71U | -0.263 |
| G6A A43C C66U A70U C71U | -0.384 |
| G1A G6A C46U C66U A69G C71U | -0.0213 |
| A43C C46U C66U A70G | -0.0608 |
| G1A U2C C46U C66A A69G A70G C71U | -0.273 |
| G1A C46U A69G A70G | -0.127 |
| G6U C27U A43C C66U A70G C71U | -0.352 |
| G6U C27U A43C C66A A70U C71U | -0.477 |
| U2C G6U A43C C46U C66A A70G | 0.0031 |
| G1A G6A C46U | -0.0333 |
| G1A G6U C27U A43C C46U C66A A69G C71U | -0.671 |

| Variant | yeast fitness (ln) |
| --- | --- |
| G1A U2G G6A A69G C71U | -0.244 |
| G1A U2C G6U A43C C66A A70G C71U | -0.0204 |
| G1A U2G G6U C71U | -0.196 |
| U2C C27U A43C C46U A70G | -0.0098 |
| U2C G6U C27U C66A A70G | -0.0277 |
| G1A G6U A43C C66U A70U C71U | -0.38 |
| U2G G6A C27U C66U A69G A70U | -0.0719 |
| G1A U2C C27U A43C A69G A70U | -0.307 |
| C27U C46U C66U C71U | -0.376 |
| G6A A43C A69G A70U | -0.224 |
| G1A G6U C27U C66A A70G C71U | -0.531 |
| U2G G6A C27U C46U C66A A70G | -0.16 |
| G6U C66U A69G | -0.527 |
| U2G G6A C27U A43C C46U A69G A70G | -0.183 |
| U2G G6U A43C C46U C66A A69G A70G | -0.242 |
| G1A U2G G6U C27U C46U C66U A69G A70G C71U | -0.339 |
| G1A G6U C66U A70U C71U | -0.278 |
| G1A U2G C27U A43C C46U A70G C71U | -0.223 |
| U2G C27U A43C C46U A70U C71U | -0.0906 |
| G1A U2C C27U A43C C66U A69G A70U C71U | -0.397 |
| G1A U2C G6A A43C C46U C66U A70G C71U | -0.015 |
| U2G C27U A43C C46U A70G C71U | -0.115 |
| G1A U2G G6U C27U A69G A70U C71U | -0.404 |
| U2C G6U C27U A69G A70G C71U | -0.157 |

| Variant | yeast fitness (ln) |
| --- | --- |
| U2C A43C A70G C71U | -0.0158 |
| G1A U2G A43C C46U C66A A69G C71U | -0.335 |
| U2C A43C C46U C66U A70G | -0.0311 |
| G1A G6U A43C C66A A70G C71U | -0.517 |
| U2G G6U C27U A43C C46U A70G C71U | -0.295 |
| G6U C46U C66A A70U | 0.00243 |
| G1A U2C A43C C46U A69G A70G | -0.0565 |
| U2C C27U C46U A70G C71U | -0.0224 |
| G1A U2G G6U C27U C66U A69G A70G | -0.333 |
| G6A C66U A69G A70G C71U | -0.41 |
| U2C C27U A43C C46U C66A A69G A70U | -0.263 |
| G1A U2G G6A C27U A43C A69G A70U | -0.379 |
| U2C G6A C46U A69G A70U | -0.084 |
| G1A U2C G6U C66A A69G A70G | -0.126 |
| G1A G6U C46U | -0.0505 |
| U2G G6A C27U C71U | -0.156 |
| U2C G6U C27U C46U A69G A70G | -0.274 |
| U2C G6U A43C | -0.0574 |
| U2G C27U A43C C66U A70U C71U | -0.333 |
| U2C G6U C46U A70G | -0.0195 |
| G1A U2C G6A C46U C66U A69G A70G C71U | -0.0172 |
| U2G G6A C46U C66A A70U C71U | -0.106 |
| G6A C46U C66U A69G A70U | -0.202 |
| U2G G6A C27U C66U A70U C71U | -0.364 |

| Variant | yeast fitness (ln) |
| --- | --- |
| U2C C27U A70G C71U | -0.0321 |
| U2C C66A A69G A70U C71U | -0.496 |
| G1A G6A C27U A70U | -0.293 |
| G1A A70U C71U | -0.0607 |
| U2C G6U A43C C46U A70G C71U | -0.278 |
| U2C G6U C27U C46U A70U | -0.13 |
| U2G G6A C27U C46U C66A A69G A70G C71U | -0.251 |
| G1A U2G G6U C46U A70U C71U | -0.511 |
| G1A G6A C66U A70U | -0.0527 |
| G1A G6A C27U A43C C46U C66U | -0.131 |
| U2C G6A C27U A43C C46U | -0.0171 |
| U2C G6U C27U A43C C66U | -0.0999 |
| G1A G6U C27U C66A C71U | -0.0761 |
| U2C G6A C27U C46U C66A A70G | -0.0252 |
| U2C C27U C46U C66A A69G A70U | -0.114 |
| U2C G6U A43C C46U C66U C71U | -0.242 |
| U2G C27U C71U | -0.0721 |
| U2G A43C C66A A69G A70G | -0.162 |
| U2G C46U C66U A69G A70U | -0.0704 |
| G1A U2G G6U A43C C46U C66U | -0.271 |
| G1A U2G G6U A43C C66A A69G A70U C71U | -0.351 |
| U2C C66U A69G A70G C71U | -0.101 |
| G1A U2G G6A C27U A70G | -0.339 |
